According to ChEMBL document CHEMBL4477160, “Methylbenzene-Containing Polyketides from a Streptomyces that Spontaneously Acquired Rifampicin Resistance: Structural Elucidation and Biosynthesis” (J Nat Prod, 2016):
Calls of active or inactive are those of the source.

How the values were obtained:
Escherichia coli = experiment: Antimicrobial activity against Escherichia coli assessed as decrease in cell viability at 1.56 to 100 uM after 24 hrs; assay type: functional, organism-based
Outline: (§1)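 Compounds in DMSO dispensed at a range of concentrations into 384-well plates. Each test strain was grown to OD620 ~0.5, diluted 2000-fold in LB medium and added to the wells. Plates were incubated 24 h at 37 °C. Viability was read as absorbance at 620 nm.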

Micrococcus luteus = experiment: Antimicrobial activity against Micrococcus luteus assessed as decrease in cell viability at 1.56 to 100 uM after 24 hrs; assay type: functional, organism-based; outline: as §1
Staphylococcus aureus = experiment: Antimicrobial activity against Staphylococcus aureus assessed as decrease in cell viability at 1.56 to 100 uM after 24 hrs; assay type: functional, organism-based; outline: as §1
Bacillus subtilis = experiment: Antimicrobial activity against Bacillus subtilis assessed as decrease in cell viability at 1.56 to 100 uM after 24 hrs; assay type: functional, organism-based; outline: as §1
SK-OV-3 = experiment: Cytotoxicity against human SKOV3 cells assessed as decrease in cell viability at 0.01 to 100 uM after 72 hrs by WST-8 assay; assay type: functional, cell-based
Homo sapiens = species: Homo sapiens; experiment: Cytotoxicity against human ACC-MESO1 cells assessed as decrease in cell viability at 0.01 to 100 uM after 72 hrs by WST-8 assay; assay type: functional, cell-based
Jurkat = experiment: Cytotoxicity against human Jurkat cells assessed as decrease in cell viability at 0.01 to 100 uM after 72 hrs by WST-8 assay; assay type: functional, cell-based

Measured: Activity

Cc1ccccc1/C=C/C=C/C=C/C=C/C(=O)NC1=C(O)CCC1=O
inactive: all assays above

Cc1ccccc1/C=C/CCC(=O)NC1=C(O)CCC1=O
inactive: all assays above
